Laboratory results published in ChEMBL document CHEMBL1151954, “Photinides A-F, cytotoxic benzofuranone-derived gamma-lactones from the plant endophytic fungus Pestalotiopsis photiniae” (2009).
Active and inactive are the calls of the source. The rule behind the calls is not given here.

What was measured:
[1] = test system: MDA-MB-231; assay: Cytotoxicity against human MDA-MB-231 cells at 10 ug/ml after 4 hrs by MTT assay; assay type: functional
How it was run: (§1)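 MTT assay in 96-well plates, 10^4 cells per well, attached overnight. Cells were exposed to compound diluted in medium from 10 mg/mL DMSO stocks (vehicle control 0.2% DMSO) at 37 °C, 5% CO2, for 4 h, then changed to fresh DMEM. MTT (0.5 mg/mL) was added for 3 h at 37 °C in the dark. Formazan was dissolved in DMSO and read at 540 nm; results given as inhibitory rate.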

[2] = test system: HeLa; assay: Cytotoxicity against human HeLa cells at 10 ug/ml after 4 hrs by MTT assay; assay type: functional, cell-based; how it was run: as §1

COc1cccc2c1C(=O)[C@]1(O2)O[C@@]1(CO)[C@@H]1OC(=O)C[C@H]1C
Activity [1]: 24.6% | Activity [2]: inactive

COc1cccc2c1C(=O)[C@@]1(O2)O[C@]1(CO)[C@@H]1OC(=O)C[C@H]1C
Activity [1]: Active | Activity [2]: inactive

COc1cccc2c1C(=O)/C(=C(\CO)[C@@H]1OC(=O)C[C@H]1C)O2 [PHOTINIDE A]
Activity [1]: 24.4% | Activity [2]: inactive

COc1cccc2c1C(=O)/C(=C(/CO)[C@@H]1OC(=O)C[C@H]1C)O2 [PHOTINIDE B]
Activity [1]: 24.2% | Activity [2]: inactive

C[C@@H]1CC(=O)O[C@H]1/C(CO)=C1\Oc2cccc(O)c2C1=O [PHOTINIDE C]
Activity [1]: 23.1% | Activity [2]: inactive

C[C@@H]1CC(=O)O[C@H]1/C(CO)=C1/Oc2cccc(O)c2C1=O [PHOTINIDE D]
Activity [1]: 24.4% | Activity [2]: inactive
